This is an account of results in ChEMBL document CHEMBL1127737, “Characterization of two taxol photoaffinity analogues bearing azide and benzophenone-related photoreactive substituents in the A-ring side chain” (1994).

Test [1] is described as follows: Relative initial slope of the compound. It counts as functional. In a few lines:
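Calf brain microtubule protein, purified by two cycles of temperature-dependent assembly-disassembly. Assembly ran in 0.1 M MES, 1 mM EGTA, MgCl2 and 3 M glycerol, pH 6.6, at 35 °C and was followed by turbidity at 350 nm. Assembly extent and initial slope were expressed relative to taxol. DMSO vehicle was at most 1% final.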

The test system of the next test is J774. Briefly: Concentration that inhibits the cell division by 50% after 72 h. The class given is functional. The conditions noted are these: Mus musculus, J774, 72 h; read-out: ED50 (the source's name). In a few lines: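 J774.2 murine macrophage-like cells (3×10^5 per 60-mm plate) incubated with a range of compound concentrations; viable cell number counted by Coulter counter after 72 h. ED50 taken as the concentration inhibiting cell division by 50%. Compounds dissolved in DMSO, final DMSO at most 0.2%.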

A further test concerns Tubulin (Bos taurus). Briefly: Effect of compound on assembly property of microtubule protein. 1.5 mg/mL MTP + 15 uM compound.

In turn, `CC(=O)O[C@H]1C(=O)[C@@]2(C)[C@H]([C@H](OC(=O)c3ccccc3)[C@]3(O)C[C@H](OC(=O)[C@H](O)[C@@H](NC(=O)c4ccc(N=[N+]=[N-])cc4)c4ccccc4)C(C)=C1C3(C)C)[C@]1(OC(C)=O)CO[C@@H]1C[C@@H]2O` had a Relative initial slope in test [1] of 84. Further, in the test with J774, the EC50 amounted to 280 nM.

As for `CC(=O)O[C@H]1C(=O)[C@@]2(C)[C@H]([C@H](OC(=O)c3ccccc3)[C@]3(O)C[C@H](OC(=O)[C@H](O)C(NC(=O)c4ccc(C(=O)c5ccccc5)cc4)c4ccccc4)C(C)=C1C3(C)C)[C@]1(OC(C)=O)CO[C@@H]1C[C@@H]2O` (stereo not given in full), in test [1], the Relative initial slope stood at 15. For the same compound, in the test with Tubulin (Bos taurus), the Assembly was 39%. The EC50 in the test with J774 was determined as 1500 nM.

Compound `Nc1nc2c(ncn2[C@@H]2O[C@H](COP(=O)(O)OP(=O)(O)OP(=O)(O)O)[C@@H](O)[C@H]2O)c(=O)[nH]1` [GUANOSINE TRIPHOSPHATE] registered a Relative initial slope in test [1] of 65. For the same compound, the Assembly with Tubulin (Bos taurus) worked out at 70%.

In the case of `CC(=O)O[C@H]1C(=O)[C@@]2(C)[C@H]([C@H](OC(=O)c3ccccc3)[C@]3(O)C[C@H](OC(=O)[C@H](O)[C@@H](NC(=O)c4ccccc4)c4ccccc4)C(C)=C1C3(C)C)[C@]1(OC(C)=O)CO[C@@H]1C[C@@H]2O` [PACLITAXEL], the Relative initial slope in test [1] came to 100. Also, the Assembly in the test on Tubulin (Bos taurus) was determined as 100%. Also, in the test on J774, the EC50 came out at 90 nM.
